According to ChEMBL document CHEMBL1212901, “Dimethylaminopyridine derivatives of lupane triterpenoids are potent disruptors of mitochondrial structure and function” (2010):
Calls of active or inactive are those of the source. No cut-off for these calls is given here.

Tests used:
[1] = Antiproliferative activity against human WM3211 cells after 3 days by SRB assay; type: functional; settings: read-out: ED50 (the source's name)
In short: (§1)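 WM3211 or WM793 melanoma cells in high-glucose DMEM with 8% Fetal Clone III, 3.5% horse serum and 5 mM Glutamax. Seeded at 20,000 cells/ml and rested 24 h. Serial 1:1 dilutions from 2 mg/ml DMSO stocks, incubated 72 h. Vehicle 0.2% DMSO. Cells fixed and stained with 0.5% SRB, dye eluted in Tris pH 10, A540 read. ED50 is the 50%-of-vehicle value taken from mean curves of three independent experiments.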

[2] = Antiproliferative activity against human WM793 cells after 3 days by SRB assay; type: functional; settings: read-out: ED50 (the source's name); in short: as §1
WM3211 [3] = test: Induction of apoptosis in human WM3211 cells assessed as change in fluorescence intensity using TMRM labeling by flow cytometry; type: functional, cell-based
In short: (§2)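 Cells suspended at 30,000 cells/ml in culture medium and exposed to compound at the single top test concentration for 5 h. TMRM added to 100 nM final for a further 60 min, then analysed by flow cytometry without medium replacement. Fluorescence given as percent of the DMSO vehicle control for each line. Mean of three independent experiments, SEM.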

WM3211 [4] = test: Induction of apoptosis in human WM3211 cells assessed as mitochondrial depolarization upto 4 ug/ml by flow cytometry; type: functional, cell-based; in short: as §2
WM3211 [5] = test: Induction of apoptosis in human WM3211 cells assessed as change in mitochondrial morphology upto 4 ug/ml by flow cytometry; type: functional, cell-based
WM793 [6] = test: Induction of apoptosis in human WM793 cells assessed as reduction in mitochondrial polarization upto 4 ug/ml by flow cytometry; type: functional, cell-based; in short: as §2
WM793 [7] = test: Induction of apoptosis in human WM793 cells assessed as mitochondrial fragmentation upto 4 ug/ml by flow cytometry; type: functional, cell-based
WM3211 [8] = test: Induction of apoptosis in human WM3211 cells assessed as mitochondrial fragmentation upto 4 ug/ml by flow cytometry; type: functional, cell-based
WM793 [9] = test: Induction of apoptosis in human WM793 cells assessed as change in fluorescence intensity using TMRM labeling by flow cytometry; type: functional, cell-based; in short: as §2
WM793 [10] = test: Induction of apoptosis in human WM793 cells assessed as vacuolization upto 4 ug/ml by flow cytometry; type: functional, cell-based
[11] = Antiproliferative activity against human WM793 cells at 4 ug/ml after 3 days by SRB assay; type: functional
In short: (§3)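 SRB proliferation in WM3211 or WM793 cells at the top concentration of the dilution series, after three days of exposure. Cells seeded at 20,000 cells/ml, with compound added after 24 h recovery. Vehicle control 0.2% DMSO. Growth read as A540 of Tris-eluted SRB and expressed as percent of vehicle control.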

[12] = Antiproliferative activity against human WM3211 cells at 4 ug/ml after 3 days by SRB assay; type: functional; in short: as §3

Row | Compound | EC50 ([1]; Homo sapiens, WM3211, 72 h) [nM] | EC50 ([2]; Homo sapiens, WM793, 72 h) [nM] | Activity (WM3211 [3]) | Activity (WM3211 [4]) | Activity (WM3211 [5]) | Activity (WM793 [6]) | Activity (WM793 [9]) | also measured
1 | C=C(C[n+]1ccc(N(C)C)cc1)[C@@H]1CC[C@]2(COC(=O)C(C)[n+]3ccc(N(C)C)cc3)CC[C@]3(C)[C@H](CC[C@@H]4[C@@]5(C)CC[C@H](OC(=O)C(C)[n+]6ccc(N(C)C)cc6)C(C)(C)[C@@H]5CC[C@]43C)[C@@H]12 (stereo partly drawn) [listing 1 of 3 here] | – | – | – | – | – | – | – | EC50 [1]: > 3800 nM; EC50 [2]: > 3800 nM
2 | C=C(C)[C@@H]1CC[C@]2(COC(=O)C[n+]3ccc(N(C)C)cc3)CC[C@]3(C)[C@H](CC[C@@H]4[C@@]5(C)CC[C@H](OC(=O)C[n+]6ccc(N(C)C)cc6)C(C)(C)[C@@H]5CC[C@]43C)[C@@H]12 [listing 1 of 3 here] | – | – | – | – | – | – | – | EC50 [1]: 500 nM; EC50 [2]: 500 nM
3 | C=C(C[n+]1ccc(N(C)C)cc1)[C@@H]1CC[C@]2(C(=O)O)CC[C@]3(C)[C@H](CC[C@@H]4[C@@]5(C)CC[C@H](OC(=O)C[n+]6ccc(N(C)C)cc6)C(C)(C)[C@@H]5CC[C@]43C)[C@@H]12 [listing 1 of 3 here] | > 4400 | > 4400 | – | – | – | – | – | –
4 | C=C(C)[C@@H]1CC[C@]2(COC(=O)CCC[n+]3ccc(N(C)C)cc3)CC[C@]3(C)[C@H](CC[C@@H]4[C@@]5(C)CC[C@H](OC(=O)CCC[n+]6ccc(N(C)C)cc6)C(C)(C)[C@@H]5CC[C@]43C)[C@@H]12 | 700 | 1300 | Active | Active | Active | Active | – | –
5 | C=C(C)[C@@H]1CC[C@]2(COC(=O)C[n+]3ccc(N(C)C)cc3)CC[C@]3(C)[C@H](CC[C@@H]4[C@@]5(C)CC[C@H](OC(=O)C[n+]6ccc(N(C)C)cc6)C(C)(C)[C@@H]5CC[C@]43C)[C@@H]12 [listing 2 of 3 here] | – | – | – | Active | – | Active | Active | Activity (WM793 [7]): Active; Activity (WM3211 [8]): Active
6 | C=C(C)[C@@H]1CC[C@]2(CO)CC[C@]3(C)[C@H](CC[C@@H]4[C@@]5(C)CC[C@H](OC(=O)C[n+]6ccc(N(C)C)cc6)C(C)(C)[C@@H]5CC[C@]43C)[C@@H]12 [listing 1 of 3 here] | – | – | – | – | – | – | – | EC50 [1]: 300 nM; EC50 [2]: 1900 nM
7 | C=C(C[n+]1ccc(N(C)C)cc1)[C@@H]1CC[C@]2(COC(=O)C(C)[n+]3ccc(N(C)C)cc3)CC[C@]3(C)[C@H](CC[C@@H]4[C@@]5(C)CC[C@H](OC(=O)C(C)[n+]6ccc(N(C)C)cc6)C(C)(C)[C@@H]5CC[C@]43C)[C@@H]12 (stereo partly drawn) [listing 2 of 3 here] | > 3500 | > 3500 | – | – | – | – | – | –
8 | C=C(C)[C@@H]1CC[C@]2(CO)CC[C@]3(C)[C@H](CC[C@@H]4[C@@]5(C)CC[C@H](OC(=O)C[n+]6ccc(N(C)C)cc6)C(C)(C)[C@@H]5CC[C@]43C)[C@@H]12 [listing 2 of 3 here] | – | – | – | Active | Active | Active | – | Activity (WM793 [10]): Active
9 | C=C(C)[C@@H]1CC[C@]2(COC(=O)C(C)[n+]3ccc(N(C)C)cc3)CC[C@]3(C)[C@H](CC[C@@H]4[C@@]5(C)CC[C@H](O)C(C)(C)[C@@H]5CC[C@]43C)[C@@H]12 (stereo partly drawn) | 800 | 2600 | Active | Active | Active | – | – | –
10 | C=C(C)[C@@H]1CC[C@]2(COC(=O)C(CC)[n+]3ccc(N(C)C)cc3)CC[C@]3(C)[C@H](CC[C@@H]4[C@@]5(C)CC[C@H](OC(=O)C(CC)[n+]6ccc(N(C)C)cc6)C(C)(C)[C@@H]5CC[C@]43C)[C@@H]12 (stereo partly drawn) | 300 | 500 | – | Active | – | Active | Active | Activity (WM793 [7]): Active; Activity (WM3211 [8]): Active
11 | C=C(C[n+]1ccc(N(C)C)cc1)[C@@H]1CC[C@]2(C(=O)O)CC[C@]3(C)[C@H](CC[C@@H]4[C@@]5(C)CC[C@H](O)C(C)(C)[C@@H]5CC[C@]43C)[C@@H]12 | > 6100 | > 6100 | Active | inactive | inactive | – | Active | –
12 | C=C(C[n+]1ccc(N(C)C)cc1)[C@@H]1CC[C@]2(C(=O)O)CC[C@]3(C)[C@H](CC[C@@H]4[C@@]5(C)CC[C@H](OC(=O)C[n+]6ccc(N(C)C)cc6)C(C)(C)[C@@H]5CC[C@]43C)[C@@H]12 [listing 2 of 3 here] | – | – | – | – | – | – | – | EC50 [1]: > 4700 nM; EC50 [2]: > 4700 nM
13 | C=C(C[n+]1ccc(N(C)C)cc1)[C@@H]1CC[C@]2(C(=O)O)CC[C@]3(C)[C@H](CC[C@@H]4[C@@]5(C)CC[C@H](OC(=O)C[n+]6ccc(N(C)C)cc6)C(C)(C)[C@@H]5CC[C@]43C)[C@@H]12 [listing 3 of 3 here] | – | – | Active | inactive | inactive | – | Active | –
14 | C=C(C)[C@@H]1CC[C@]2(CO)CC[C@]3(C)[C@H](CC[C@@H]4[C@@]5(C)CC[C@H](OC(=O)C[n+]6ccc(N(C)C)cc6)C(C)(C)[C@@H]5CC[C@]43C)[C@@H]12 [listing 3 of 3 here] | 600 | 2500 | – | – | – | – | – | –
15 | C=C(C)[C@@H]1CC[C@]2(C(=O)O)CC[C@]3(C)[C@H](CC[C@@H]4[C@@]5(C)CC[C@H](OC(=O)C[n+]6ccc(N(C)C)cc6)C(C)(C)[C@@H]5CC[C@]43C)[C@@H]12.[Br-] | 2600 | 5700 | Active | – | Active | – | Active | Activity [11]: 40%; Activity [12]: 40%
16 | C=C(C[n+]1ccc(N(C)C)cc1)[C@@H]1CC[C@]2(COC(=O)C(C)[n+]3ccc(N(C)C)cc3)CC[C@]3(C)[C@H](CC[C@@H]4[C@@]5(C)CC[C@H](OC(=O)C(C)[n+]6ccc(N(C)C)cc6)C(C)(C)[C@@H]5CC[C@]43C)[C@@H]12 (stereo partly drawn) [listing 3 of 3 here] | – | – | Active | inactive | inactive | – | Active | –
17 | C=C(C)[C@@H]1CC[C@]2(COC(=O)C(C)[n+]3ccc(N(C)C)cc3)CC[C@]3(C)[C@H](CC[C@@H]4[C@@]5(C)CC[C@H](OC(=O)C(C)[n+]6ccc(N(C)C)cc6)C(C)(C)[C@@H]5CC[C@]43C)[C@@H]12 (stereo partly drawn) | 500 | 500 | – | Active | – | Active | Active | Activity (WM793 [7]): Active; Activity (WM3211 [8]): Active
18 | C=C(C)[C@@H]1CC[C@]2(COC(=O)CC[n+]3ccc(N(C)C)cc3)CC[C@]3(C)[C@H](CC[C@@H]4[C@@]5(C)CC[C@H](OC(=O)CC[n+]6ccc(N(C)C)cc6)C(C)(C)[C@@H]5CC[C@]43C)[C@@H]12 | 600 | 800 | – | Active | – | Active | Active | Activity (WM793 [7]): Active; Activity (WM3211 [8]): Active
19 | C=C(C)[C@@H]1CC[C@]2(COC(=O)C[n+]3ccc(N(C)C)cc3)CC[C@]3(C)[C@H](CC[C@@H]4[C@@]5(C)CC[C@H](OC(=O)C[n+]6ccc(N(C)C)cc6)C(C)(C)[C@@H]5CC[C@]43C)[C@@H]12 [listing 3 of 3 here] | 400 | 400 | – | – | – | – | – | –
